Experimental data as given in ChEMBL document CHEMBL3779881, “Property Focused Structure-Based Optimization of Small Molecule Inhibitors of the Protein-Protein Interaction between Menin and Mixed Lineage Leukemia (MLL)” (J Med Chem, 2016).

Columns and labels:
[1] = Growth inhibition of MLL-AF9 transformed mouse bone marrow cells after 7 days by MTT assay; type: functional; conditions: Bone marrow cell, 168 h
[2] = Half life in CD-1 mouse liver microsomes at 1 uM after 3 to 60 mins by LC-MS/MS analysis; type: ADME
Bone marrow cell = experiment: Selectivity index, ratio of GI50 for Hoxa9/Meis1 transformed mouse bone marrow cells to GI50 for MLL-AF9 transformed mouse bone marrow cells; type: functional
[3] = Growth inhibition of Hoxa9/Meis1 transformed mouse bone marrow cells after 7 days by MTT assay; type: functional; conditions: Bone marrow cell, 168 h
[4] = target: Menin/Histone-lysine N-methyltransferase MLL (Homo sapiens, UniProt O00255); experiment: Inhibition of menin-MLL interaction (unknown origin) after 1 hr by fluorescence polarization assay; type: protein assay
Mus musculus [5] = experiment: Tmax in C57BL/6 mouse plasma at 30 mg/kg, po after 24 hrs by LC-MS/MS analysis; type: ADME, organism-based; conditions: in vivo
Summary of the method: (§1)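 Female C57BL/6 mice dosed iv at 15 mg/kg or orally at 30 mg/kg in 25% DMSO/25% PEG-400/50% PBS (v/v). Serial 50 μL blood samples collected over 24 h (8 h in one experiment), spun to plasma; concentrations by validated LC-MS/MS in positive-ion MRM mode; parameters from noncompartmental analysis.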

Mus musculus [6] = experiment: Oral bioavailability in C57BL/6 mouse at 30 mg/kg after 24 hrs by LC-MS/MS analysis; type: ADME, organism-based; conditions: in vivo; summary of the method: as §1
Mus musculus [7] = experiment: Volume of distribution at steady state in C57BL/6 mouse at 15 mg/kg, iv after 24 hrs by LC-MS/MS analysis; type: ADME, organism-based; conditions: in vivo; summary of the method: as §1
Mus musculus [8] = experiment: AUC in C57BL/6 mouse at 30 mg/kg, po after 24 hrs by LC-MS/MS analysis; type: ADME, organism-based; design: time < 24 hr, dose 30 mg/kg, route oral; conditions: in vivo; summary of the method: as §1
Mus musculus [9] = experiment: AUC in C57BL/6 mouse at 15 mg/kg, iv after 24 hrs by LC-MS/MS analysis; type: ADME, organism-based; design: dose 15 mg/kg, time < 24 hr, route intravenous; conditions: in vivo; summary of the method: as §1
Mus musculus [10] = experiment: Half life in C57BL/6 mouse at 15 mg/kg, iv after 24 hrs by LC-MS/MS analysis; type: ADME, organism-based; conditions: in vivo; summary of the method: as §1
[11] = Clearance in C57BL/6 mouse at 15 mg/kg, iv after 24 hrs by LC-MS/MS analysis; type: ADME, organism-based; conditions: in vivo; summary of the method: as §1
Mus musculus [12] = experiment: Half life in C57BL/6 mouse at 30 mg/kg, po after 24 hrs by LC-MS/MS analysis; type: ADME, organism-based; conditions: in vivo; summary of the method: as §1
Mus musculus [13] = experiment: Cmax in C57BL/6 mouse plasma at 30 mg/kg, po after 24 hrs by LC-MS/MS analysis; type: ADME, organism-based; design: dose 30 mg/kg, route oral; conditions: in vivo; summary of the method: as §1
Menin = target: T1, Menin (Homo sapiens, UniProt O00255); experiment: Binding affinity to menin (unknown origin)
T1 sequence (O00255 whole entry): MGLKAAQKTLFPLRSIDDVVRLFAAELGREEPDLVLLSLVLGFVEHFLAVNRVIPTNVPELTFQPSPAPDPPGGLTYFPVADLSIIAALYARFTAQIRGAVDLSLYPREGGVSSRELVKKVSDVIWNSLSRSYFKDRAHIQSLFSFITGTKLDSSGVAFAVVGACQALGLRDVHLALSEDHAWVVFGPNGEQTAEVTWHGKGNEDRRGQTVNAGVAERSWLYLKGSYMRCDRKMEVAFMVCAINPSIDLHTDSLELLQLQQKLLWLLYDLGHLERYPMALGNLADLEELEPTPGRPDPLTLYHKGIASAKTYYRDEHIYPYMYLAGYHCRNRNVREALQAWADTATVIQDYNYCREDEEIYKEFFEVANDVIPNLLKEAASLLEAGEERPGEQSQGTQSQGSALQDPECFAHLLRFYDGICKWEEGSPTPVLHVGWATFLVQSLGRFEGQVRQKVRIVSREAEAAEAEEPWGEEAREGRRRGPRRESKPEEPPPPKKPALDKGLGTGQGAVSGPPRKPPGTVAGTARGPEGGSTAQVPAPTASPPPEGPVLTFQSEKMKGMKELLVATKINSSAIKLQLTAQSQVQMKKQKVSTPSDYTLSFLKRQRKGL

Chain of Menin/Histone-lysine N-methyltransferase MLL (Q03164 1-2718 partner limits assumed, one chain of several): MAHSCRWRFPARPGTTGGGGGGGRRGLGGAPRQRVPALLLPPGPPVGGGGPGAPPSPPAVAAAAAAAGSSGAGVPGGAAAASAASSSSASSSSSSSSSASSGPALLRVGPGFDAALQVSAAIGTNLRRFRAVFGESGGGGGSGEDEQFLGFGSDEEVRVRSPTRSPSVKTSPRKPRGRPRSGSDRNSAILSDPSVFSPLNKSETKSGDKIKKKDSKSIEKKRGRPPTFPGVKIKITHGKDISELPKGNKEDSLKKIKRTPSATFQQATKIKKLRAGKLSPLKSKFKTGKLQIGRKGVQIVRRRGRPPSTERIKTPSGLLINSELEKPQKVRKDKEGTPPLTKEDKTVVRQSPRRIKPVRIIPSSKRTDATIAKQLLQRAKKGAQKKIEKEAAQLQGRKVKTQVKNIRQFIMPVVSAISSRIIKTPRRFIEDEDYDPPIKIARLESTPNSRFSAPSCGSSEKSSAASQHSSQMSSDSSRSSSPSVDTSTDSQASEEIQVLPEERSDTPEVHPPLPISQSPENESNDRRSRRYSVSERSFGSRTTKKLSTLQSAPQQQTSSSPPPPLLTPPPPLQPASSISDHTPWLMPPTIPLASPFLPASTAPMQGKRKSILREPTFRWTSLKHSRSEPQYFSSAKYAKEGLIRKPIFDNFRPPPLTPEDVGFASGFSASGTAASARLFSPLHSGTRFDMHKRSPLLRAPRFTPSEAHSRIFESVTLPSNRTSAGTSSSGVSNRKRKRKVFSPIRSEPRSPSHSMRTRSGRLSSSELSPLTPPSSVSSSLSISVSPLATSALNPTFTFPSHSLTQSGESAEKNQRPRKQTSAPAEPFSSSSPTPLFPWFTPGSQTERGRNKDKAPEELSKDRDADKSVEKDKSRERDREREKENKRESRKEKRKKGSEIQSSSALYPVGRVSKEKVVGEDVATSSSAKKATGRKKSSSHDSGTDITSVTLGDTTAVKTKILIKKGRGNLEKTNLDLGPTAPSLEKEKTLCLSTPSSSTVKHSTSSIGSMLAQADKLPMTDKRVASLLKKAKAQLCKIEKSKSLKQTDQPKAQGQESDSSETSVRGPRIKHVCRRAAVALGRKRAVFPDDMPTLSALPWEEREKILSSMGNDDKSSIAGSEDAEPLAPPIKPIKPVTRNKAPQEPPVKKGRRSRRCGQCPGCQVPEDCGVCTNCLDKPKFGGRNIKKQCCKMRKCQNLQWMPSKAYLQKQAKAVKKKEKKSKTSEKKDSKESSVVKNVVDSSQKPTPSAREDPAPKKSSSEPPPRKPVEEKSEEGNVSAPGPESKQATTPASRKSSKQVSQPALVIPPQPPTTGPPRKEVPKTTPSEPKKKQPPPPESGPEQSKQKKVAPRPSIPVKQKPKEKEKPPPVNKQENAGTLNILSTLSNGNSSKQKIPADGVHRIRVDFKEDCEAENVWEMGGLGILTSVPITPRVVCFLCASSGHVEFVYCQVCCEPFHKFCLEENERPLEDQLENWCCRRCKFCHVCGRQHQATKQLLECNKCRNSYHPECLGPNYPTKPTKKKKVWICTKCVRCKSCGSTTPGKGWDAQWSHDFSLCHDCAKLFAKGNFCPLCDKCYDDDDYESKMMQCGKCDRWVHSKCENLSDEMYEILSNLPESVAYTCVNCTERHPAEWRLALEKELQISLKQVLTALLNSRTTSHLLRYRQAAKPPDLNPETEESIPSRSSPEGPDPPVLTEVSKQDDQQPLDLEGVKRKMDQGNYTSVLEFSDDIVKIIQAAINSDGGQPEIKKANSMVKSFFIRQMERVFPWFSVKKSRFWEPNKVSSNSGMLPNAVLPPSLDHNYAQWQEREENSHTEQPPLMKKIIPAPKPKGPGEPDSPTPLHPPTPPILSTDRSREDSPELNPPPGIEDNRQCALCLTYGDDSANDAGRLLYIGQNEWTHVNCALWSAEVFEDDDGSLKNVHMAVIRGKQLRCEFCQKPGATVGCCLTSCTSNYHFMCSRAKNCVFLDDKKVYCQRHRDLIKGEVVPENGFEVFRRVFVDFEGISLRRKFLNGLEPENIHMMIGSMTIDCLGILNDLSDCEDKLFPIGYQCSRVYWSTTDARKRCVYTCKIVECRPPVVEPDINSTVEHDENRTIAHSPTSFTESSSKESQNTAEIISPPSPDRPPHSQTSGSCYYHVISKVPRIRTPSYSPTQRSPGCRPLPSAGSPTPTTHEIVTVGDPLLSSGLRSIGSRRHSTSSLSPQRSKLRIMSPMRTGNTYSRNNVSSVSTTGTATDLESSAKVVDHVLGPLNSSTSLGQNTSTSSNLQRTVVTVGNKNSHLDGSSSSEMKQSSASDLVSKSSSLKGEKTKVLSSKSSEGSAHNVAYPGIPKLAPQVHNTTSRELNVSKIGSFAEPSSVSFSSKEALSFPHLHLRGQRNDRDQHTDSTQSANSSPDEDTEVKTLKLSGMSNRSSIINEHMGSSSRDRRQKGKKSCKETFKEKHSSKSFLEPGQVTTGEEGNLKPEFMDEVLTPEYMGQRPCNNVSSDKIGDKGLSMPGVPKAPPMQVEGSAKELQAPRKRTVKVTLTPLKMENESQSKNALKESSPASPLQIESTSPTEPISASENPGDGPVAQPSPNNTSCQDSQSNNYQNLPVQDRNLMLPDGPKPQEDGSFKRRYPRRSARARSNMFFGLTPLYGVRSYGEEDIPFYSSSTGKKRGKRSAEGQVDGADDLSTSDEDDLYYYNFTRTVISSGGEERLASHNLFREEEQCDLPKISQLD
Chain of Menin/Histone-lysine N-methyltransferase MLL (Q03164 2719-3969 partner limits assumed, one chain of several): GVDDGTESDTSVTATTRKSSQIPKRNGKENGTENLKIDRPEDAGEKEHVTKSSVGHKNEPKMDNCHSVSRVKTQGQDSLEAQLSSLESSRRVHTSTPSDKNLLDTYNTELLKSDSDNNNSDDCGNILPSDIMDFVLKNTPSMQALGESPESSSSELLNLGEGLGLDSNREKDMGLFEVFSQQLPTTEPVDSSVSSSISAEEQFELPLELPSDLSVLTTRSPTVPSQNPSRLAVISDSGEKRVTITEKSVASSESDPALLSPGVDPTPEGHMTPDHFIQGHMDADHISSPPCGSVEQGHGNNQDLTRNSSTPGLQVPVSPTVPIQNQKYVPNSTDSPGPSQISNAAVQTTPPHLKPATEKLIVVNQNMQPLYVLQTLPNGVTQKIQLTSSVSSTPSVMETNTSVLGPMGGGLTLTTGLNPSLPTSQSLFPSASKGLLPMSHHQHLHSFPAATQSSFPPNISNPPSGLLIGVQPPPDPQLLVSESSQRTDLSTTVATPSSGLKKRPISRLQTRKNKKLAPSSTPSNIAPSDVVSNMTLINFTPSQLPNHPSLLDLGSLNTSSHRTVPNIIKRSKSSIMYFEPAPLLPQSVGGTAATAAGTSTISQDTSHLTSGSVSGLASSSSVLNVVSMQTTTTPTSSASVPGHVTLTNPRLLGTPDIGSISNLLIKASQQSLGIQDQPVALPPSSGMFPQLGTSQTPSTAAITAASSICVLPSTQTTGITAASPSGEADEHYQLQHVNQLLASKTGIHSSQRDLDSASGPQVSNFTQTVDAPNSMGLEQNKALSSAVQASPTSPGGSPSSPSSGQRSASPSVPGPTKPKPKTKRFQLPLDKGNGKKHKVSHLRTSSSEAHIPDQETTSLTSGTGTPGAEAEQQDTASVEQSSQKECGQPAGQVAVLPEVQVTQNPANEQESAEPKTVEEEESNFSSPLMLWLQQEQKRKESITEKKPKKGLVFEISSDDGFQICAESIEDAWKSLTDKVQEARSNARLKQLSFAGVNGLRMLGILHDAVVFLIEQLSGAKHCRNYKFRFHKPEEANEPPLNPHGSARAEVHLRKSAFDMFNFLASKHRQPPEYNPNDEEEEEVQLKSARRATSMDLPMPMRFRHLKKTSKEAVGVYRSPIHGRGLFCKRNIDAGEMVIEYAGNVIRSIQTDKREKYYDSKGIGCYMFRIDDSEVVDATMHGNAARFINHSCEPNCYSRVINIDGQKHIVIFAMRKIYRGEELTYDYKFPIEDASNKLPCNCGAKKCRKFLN

t1/2 [2] [min] | IC50 [4] [µM] | Tmax (Mus musculus [5]) [min] | F (Mus musculus [6]) [%] | Vdss (Mus musculus [7]) [L/kg] | AUC (Mus musculus [8]) [ng·h/mL] | AUC (Mus musculus [9]) [ng·h/mL] | t1/2 (Mus musculus [10]) [min] | clearance [11] [mL/min/kg] | t1/2 (Mus musculus [12]) [min] | Cmax (Mus musculus [13]) [ng/mL] | Kd (Menin) [µM] | SMILES | GI50 [1] [µM] | RatioGI50 (Bone marrow cell) | GI50 [3] [µM]
59 | 0.027 |  |  |  |  |  |  |  |  |  |  | Cc1c(CN2CCC(Nc3ncnc4sc(CC(F)(F)F)cc34)CC2)ccc2c1cc(C#N)n2CC(N)=O | 0.47 | >53 | > 25
3.7 | 0.022 |  |  |  |  |  |  |  |  |  |  | COc1cc2[nH]c(C#N)cc2cc1CN1CCC(Nc2ncnc3sc(CC(F)(F)F)cc23)CC1 | 0.34 | 47 | 16
> 60 | 0.037 |  |  |  |  |  |  |  |  |  |  | N#Cc1cc2cc(CN3CCC(Nc4ncnc5sc(CC(F)(F)F)cc45)CC3)ccc2n1CC(O)CO (racemic) | 3.4 | >3.5 | > 12
4.8 | 0.111 |  |  |  |  |  |  |  |  |  |  | Cc1c(C#N)[nH]c2ccc(CN3CCC(Nc4ncnc5sc(CC(F)(F)F)cc45)CC3)cc12 | 2.6 |  | 
32 | 0.016 |  |  |  |  |  |  |  |  |  |  | COc1cc2c(cc(C#N)n2Cc2c[nH]nn2)c(C)c1CN1CCC(Nc2ncnc3sc(CC(F)(F)F)cc23)CC1 | 0.41 | 22 | 9
56 | 0.027 | 120 | 34 | 4.454 | 3846 | 5666 | 102 | 44.1 | 240 | 649 |  | Cc1c(CN2CCC(Nc3ncnc4sc(CC(F)(F)F)cc34)CC2)c(O)cc2[nH]c(C#N)cc12 | 0.22 | 55 | 12
> 60 | 0.042 |  |  |  |  |  |  |  |  |  |  | N#Cc1cc2cc(CN3CCC(Nc4ncnc5sc(CC(F)(F)F)cc45)CC3)ccc2n1C[C@H](O)CO | 3.8 |  | 
59 | 0.023 |  |  |  |  |  |  |  |  |  |  | Cc1c(CN2CCC(Nc3ncnc4sc(CC(F)(F)F)cc34)CC2)ccc2c1cc(C#N)n2Cc1c[nH]nn1 | 0.25 | 32 | 8
11 | 0.027 |  |  |  |  |  |  |  |  |  |  | Cc1c(CN2CCC(Nc3ncnc4sc(CC(F)(F)F)cc34)CC2)c(O)cc2c1cc(C#N)n2CCO | 0.4 | 25 | 10
< 3 | 0.101 |  |  |  |  |  |  |  |  |  |  | COCC(O)Cn1c(C#N)cc2cc(CN3CCC(Nc4ncnc5sc(CC(F)(F)F)cc45)CC3)ccc21 (stereo unspecified) | 2.1 |  | 
7.8 | 0.016 |  |  |  |  |  |  |  |  |  |  | COc1cc2c(cc(C#N)n2CCO)c(C)c1CN1CCC(Nc2ncnc3sc(CC(F)(F)F)cc23)CC1 | 0.36 | 69 | 15
5.7 | 0.096 |  |  |  |  |  |  |  |  |  |  | N#Cc1[nH]c2ccc(CN3CCC(Nc4ncnc5sc(CC(F)(F)F)cc45)CC3)cc2c1F | 1.7 |  | 
< 3 | 0.023 |  |  |  |  |  |  |  |  |  |  | CC(C)OC(CO)Cn1c(C#N)cc2cc(CN3CCC(Nc4ncnc5sc(CC(F)(F)F)cc45)CC3)ccc21 (stereo unspecified) | 0.18 | 19 | 3.5
6.6 | 0.02 |  |  |  |  |  |  |  |  |  |  | N#Cc1cc2cc(CN3CCC(Nc4ncnc5sc(CC(F)(F)F)cc45)CC3)c(O)cc2[nH]1 | 0.18 | >56 | > 10
> 60 | 0.037 |  |  |  |  |  |  |  |  |  |  | COc1cc2c(cc(C#N)n2CC(N)=O)c(C)c1CN1CCC(Nc2ncnc3sc(CC(F)(F)F)cc23)CC1 | 0.42 | >60 | > 25
48 | 0.046 |  |  |  |  |  |  |  |  |  |  | N#Cc1cc2cc(CN3CCC(Nc4ncnc5sc(CC(F)(F)F)cc45)CC3)ccc2n1C[C@@H](O)CO | 1.7 | >24 | > 40
28 | 0.022 |  |  |  |  |  |  |  |  |  |  | N#Cc1cc2c(Cl)c(CN3CCC(Nc4ncnc5sc(CC(F)(F)F)cc45)CC3)ccc2[nH]1 | 1.1 | 10 | 11

t1/2 [2] [min] | IC50 [4] [µM] | Tmax (Mus musculus [5]) [min] | F (Mus musculus [6]) [%] | Vdss (Mus musculus [7]) [L/kg] | AUC (Mus musculus [8]) [ng·h/mL] | AUC (Mus musculus [9]) [ng·h/mL] | t1/2 (Mus musculus [10]) [min] | clearance [11] [mL/min/kg] | t1/2 (Mus musculus [12]) [min] | Cmax (Mus musculus [13]) [ng/mL] | Kd (Menin) [µM] | SMILES | GI50 [1] [µM] | RatioGI50 (Bone marrow cell) | GI50 [3] [µM]
25 | 0.018 |  |  |  |  |  |  |  |  |  |  | Cc1c(CN2CCC(Nc3ncnc4sc(CC(F)(F)F)cc34)CC2)c(O)cc2c1cc(C#N)n2Cc1cn[nH]c1 | 0.27 | 48 | 13
39 | 0.04 | 30 | 46 | 3.698 | 8717 | 9397 | 108 | 26.6 | 120 | 2113 |  | COc1cc2[nH]c(C#N)cc2c(C)c1CN1CCC(Nc2ncnc3sc(CC(F)(F)F)cc23)CC1 | 0.1 | 110 | 11
35 | 0.024 |  |  |  |  |  |  |  |  |  |  | COc1cc2c(cc1CN1CCC(Nc3ncnc4sc(CC(F)(F)F)cc34)CC1)cc(C#N)n2Cc1cn[nH]c1 | 0.29 | 23 | 6.7
11 | 0.027 |  |  |  |  |  |  |  |  |  |  | N#Cc1cc2cc(CN3CCC(Nc4ncnc5sc(CC(F)(F)F)cc45)CC3)ccc2n1Cc1c[nH]nn1 | 0.33 | 30 | 10
11 | 0.047 |  |  |  |  |  |  |  |  |  |  | CCOc1cc2[nH]c(C#N)cc2cc1CN1CCC(Nc2ncnc3sc(CC(F)(F)F)cc23)CC1 | 0.45 | 12 | 5.3
27 | 0.124 |  |  |  |  |  |  |  |  |  |  | N#Cc1[nH]c2ccc(CN3CCC(Nc4ncnc5sc(CC(F)(F)F)cc45)CC3)cc2c1N | 5.2 |  | 
9 | 0.109 |  |  |  |  |  |  |  |  |  |  | N#Cc1cc2cc(CN3CCC(Nc4ncnc5sc(CC(F)(F)F)cc45)CC3)c(F)cc2[nH]1 | 3 | >4 | > 12
18 | 0.035 |  |  |  |  |  |  |  |  |  |  | N#Cc1cc2cc(CN3CCC(Nc4ncnc5sc(CC(F)(F)F)cc45)CC3)ccc2n1CCO | 1.1 | 5.6 | 6.2
 | 0.244 |  |  |  |  |  |  |  |  |  |  | CC(C(N)=O)n1c(C#N)cc2cc(CN3CCC(Nc4ncnc5sc(CC(F)(F)F)cc45)CC3)ccc21 (stereo unspecified) |  |  | 
23 | 0.044 |  |  |  |  |  |  |  |  |  |  | Cc1c(CN2CCC(Nc3ncnc4sc(CC(F)(F)F)cc34)CC2)ccc2c1cc(C#N)n2CCO | 0.44 | 13 | 5.6
8.3 | 0.023 |  |  |  |  |  |  |  |  |  |  | N#Cc1cc2cc(CN3CCC(Nc4ncnc5sc(CC(F)(F)F)cc45)CC3)ccc2n1Cc1cn[nH]c1 | 0.26 | 27 | 6.9
< 3 | 0.04 |  |  |  |  |  |  |  |  |  |  | CO[C@@H](CO)Cn1c(C#N)cc2cc(CN3CCC(Nc4ncnc5sc(CC(F)(F)F)cc45)CC3)ccc21 | 0.36 | 27 | 9.7
 |  |  |  |  |  |  |  |  |  |  |  | Cc1c(CN2CCC(Nc3ncnc4sc(CC(F)(F)F)cc34)CC2)ccc2[nH]c(C#N)cc12 | 0.2 |  | 5.6
5.2 | 0.037 |  |  |  |  |  |  |  |  |  |  | CO[C@H](CO)Cn1c(C#N)cc2cc(CN3CCC(Nc4ncnc5sc(CC(F)(F)F)cc45)CC3)ccc21 | 0.66 | 11 | 6.9
6.8 | 0.031 | 60 | 57 | 6.516 | 7509 | 6576 | 186 | 38.1 | 186 | 1516 | 0.0236 | N#Cc1cc2cc(CN3CCC(Nc4ncnc5sc(CC(F)(F)F)cc45)CC3)ccc2[nH]1 | 0.55 | 5.5 | 3
25 | 0.017 |  |  |  |  |  |  |  |  |  |  | Cc1c(CN2CCC(Nc3ncnc4sc(CC(F)(F)F)cc34)CC2)c(O)cc2c1cc(C#N)n2Cc1c[nH]nn1 | 0.42 | 24 | 10
